Assay outcomes as filed in PubChem.
Her2 expr inh: inhibitors of Her2 protein expression, primary screen, SKBR-3 cells, AlphaScreen, 66K library | AID 645, 2007 | HER2 level % of control, % at 10 µM | 65,000 tested, 0.69% active | SKBR-3 HER2 protein level, 18-24 h; active compounds read low;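 active = HER2 level under 5% of the carrier-only control; inconclusive = no clear call, values can overlap the other calls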;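 also: lower value means stronger loss of Her2 protein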
JNK3 blocker: JNK3 kinase activity inhibitors, primary screen, biochemical, human, purified enzyme. Mitogen-activated protein kinase 10 (Homo sapiens), P53779. inhibition, % at 8 µM. 60,000 tested, 0.61% active. HTS; in the data active = inhibition above about 17%
Target sequence (P53779 whole entry, looked up): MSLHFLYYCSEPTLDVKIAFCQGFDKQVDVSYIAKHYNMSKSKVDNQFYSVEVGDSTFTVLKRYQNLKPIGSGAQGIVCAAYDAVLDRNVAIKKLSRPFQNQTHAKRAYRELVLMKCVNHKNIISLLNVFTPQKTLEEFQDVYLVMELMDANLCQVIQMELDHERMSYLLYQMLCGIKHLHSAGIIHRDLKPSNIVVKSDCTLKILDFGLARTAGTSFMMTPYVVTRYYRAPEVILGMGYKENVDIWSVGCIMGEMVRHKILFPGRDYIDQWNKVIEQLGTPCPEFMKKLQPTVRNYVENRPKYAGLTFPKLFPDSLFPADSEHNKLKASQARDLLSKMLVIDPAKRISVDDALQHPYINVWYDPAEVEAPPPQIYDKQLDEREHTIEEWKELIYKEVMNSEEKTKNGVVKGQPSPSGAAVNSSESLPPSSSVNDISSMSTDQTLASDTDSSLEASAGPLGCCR
M1 ag: M1 muscarinic receptor agonists, primary screen, CHO-M1 cells, Fluo-4 calcium, agonist mode; Muscarinic acetylcholine receptor M1; 64,000 tested, 3% active; Fluo-4 calcium fluorescence; active compounds read high; B-score at 10 µM;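 active = fluorescence rise, raw or as B-score row- and column-corrected plate score, outside the 99.7% band of its plate's samples, either direction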
HEK293 NFkB inh: inhibitors of PMA/ionomycin-induced NF-kB reporter, primary screen, antigen receptor NF-kB inhibitor project, cell-based, HEK-293 luciferase reporter, luminescence. HEK-293 NF-kB luciferase reporter. inhibition, % at 3 µM. 62,000 tested, 0.21% active. AID 465, 2006;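 active = inhibition above the mean of all tested compounds plus 3 SD, cut at about 40% in these data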
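Signal: luciferase luminescence; Material: HEK-293 cells with stable firefly luciferase reporter driven by four HIV NF-kB elements; Probe or stimulus: PMA with ionomycin; Replication: tested once; Times: 1 h compound pretreatment, then 16 h stimulation at 37 °C, 5% CO2; Benchmarks: DMSO and 10 µM reference inhibitor; Evaluation: per-plate % inhibition versus controls.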
BAP1 block: inhibitors of BAP1 deubiquitinase, primary screen, biochemical, Ub-AMC fluorescence, kinetic | Ubiquitin carboxyl-terminal hydrolase BAP1 (Homo sapiens), Q92560 | recombinant BAP1, Ub-AMC hydrolysis fluorescence kinetic; active compounds read low | calls only at 20 µM | 72,000 tested, 0.48% active;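 active = activity remaining at or below 50% of control, provided the compound also passes the data quality filters; inactive = the rest, including low values that fail the filters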
M1 antag: antagonists of rat M1 muscarinic receptor; 64,000 tested, 3.4% active; CHO-M1 cells, Fluo-4 calcium, ACh EC80 antagonist mode; active compounds read low; B-score at 10 µM; Muscarinic acetylcholine receptor M1 (Rattus norvegicus), P08482;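 active = calcium fluorescence response, raw or row-and-column corrected B-score, differing from the plate sample mean either way at a set confidence level, mostly lower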
M1 ag confirm: rat M1 muscarinic receptor agonists, confirmation, CHO-M1 cells, Fluo-4 calcium, duplicate retest. fluorescence change (max-min) at 10 µM. 1,700 tested, 19% active. Fluo-4 calcium fluorescence, agonist mode; actives lie on both sides. shares compounds with M1 ag;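 active = fluorescence change differs from the solvent-only DMSO control mean at a set confidence level in both duplicate runs; inconclusive = differs from solvent-only control mean in just one of two runs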;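 also: an EC20 dose of acetylcholine follows compound addition during the same imaging run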
M4 ag counter: agonist activity at rat M4 receptor, confirmation, counter-screen for M1 allosteric modulator project, cell-based, agonist mode; shares compounds with M1 ag; CHO M4/Gqi5 cells, Fluo-4 calcium fluorescence; actives lie on both sides; fluorescence change (max-min) at 10 µM; 1,700 tested, 9% active; AID 1741, 2009;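 active = fluorescence change differing from the plate's solvent-only control wells at 99.7% confidence in both duplicates, whether higher or lower; inconclusive = differs from solvent controls in only one of two duplicates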
A number is an active result. Compounds with a hit are over-represented: about 6.6% of the library has one in this group of screens.

For CCOc1cc(C2Nc3cc(C)c(C)cc3NC3=C2C(=O)CC(C)(C)C3)cc([N+](=O)[O-])c1O (configuration not stated) the results were BAP1 block inactive.
Screening CCOc1cc(C2C(C(=O)c3ccc(C)o3)=C(O)C(=O)N2CCc2ccccc2)ccc1O (configuration not stated) returned Her2 expr inh inactive, M1 ag inactive, HEK293 NFkB inh inactive, BAP1 block inactive and M1 antag inactive.
`Cc1cccc(S(=O)(=O)c2c(N)n(/N=C/c3cccnc3)c3nc4ccccc4nc23)c1` gave Her2 expr inh inactive, JNK3 blocker inactive, M1 ag inactive, HEK293 NFkB inh inactive and M1 antag inactive.
For CCOc1ccc(CC(=O)NCc2cn3c(C)csc3n2)cc1 the results were Her2 expr inh inactive, JNK3 blocker inactive, M1 ag 3.4, HEK293 NFkB inh inactive, BAP1 block inactive, M1 antag inactive, M1 ag confirm inconclusive and M4 ag counter inconclusive.
`Cc1cc(-c2ccccc2C(=O)O)on1` gave Her2 expr inh inactive, JNK3 blocker inactive, M1 ag inactive, HEK293 NFkB inh inactive, BAP1 block inactive and M1 antag inactive.
Screening Cc1nn(Cc2ccc(C(=O)NC(C)(C)C)o2)c(C)c1Br returned Her2 expr inh inactive, JNK3 blocker inactive, M1 ag 3.92, HEK293 NFkB inh inactive, BAP1 block inactive, M1 antag inactive, M1 ag confirm inactive and M4 ag counter inactive.
For COC(=O)c1ccccc1NC(=O)COC(=O)c1ccc(C)c(NC(=O)c2ccco2)c1 the results were Her2 expr inh inactive, JNK3 blocker inactive, M1 ag 5.32, HEK293 NFkB inh inactive, BAP1 block inactive, M1 antag inactive, M1 ag confirm inactive and M4 ag counter inconclusive.
CCN(CC)S(=O)(=O)c1cccc(-c2nnc(SCCOc3ccccc3C)o2)c1 was read as Her2 expr inh inactive, JNK3 blocker inactive, M1 ag 5.6, HEK293 NFkB inh inactive, M1 antag inactive, M1 ag confirm inactive and M4 ag counter inconclusive.
O=C(CN1CCC(n2nnc3cc(F)ccc32)CC1)NC1CC1 was read as Her2 expr inh inactive, JNK3 blocker inactive, M1 ag inactive, HEK293 NFkB inh inactive, BAP1 block inactive and M1 antag inactive.
`c1nnc(NC2=NCCCCC2)s1` gave Her2 expr inh inactive, JNK3 blocker inactive, M1 ag inactive, HEK293 NFkB inh inactive, BAP1 block inactive and M1 antag inactive.
Screening O=C(NCCc1ccc(Cl)cc1)C1CCC(=O)N1C1CCCC1 (configuration not stated) returned Her2 expr inh inactive, JNK3 blocker inactive, M1 ag inactive, HEK293 NFkB inh inactive, BAP1 block inactive and M1 antag inactive.
`N=c1c(S(=O)(=O)c2ccccc2)cc2c(=O)n3ccccc3nc2n1Cc1ccco1` gave Her2 expr inh inactive, JNK3 blocker inactive, M1 ag 9, HEK293 NFkB inh inactive, BAP1 block inactive, M1 antag inactive, M1 ag confirm inactive and M4 ag counter inactive.
For CCOc1ccccc1N1CCN(c2nc3ccccc3nc2C(C#N)C(=O)OC)CC1 (configuration not stated) the results were Her2 expr inh inactive, JNK3 blocker inactive, M1 ag 7.69, M1 antag inactive, M1 ag confirm inconclusive and M4 ag counter inactive.
For Oc1ccc(Br)cc1C1Nc2cccc3cccc(c23)N1 the results were BAP1 block inactive.
For CCn1c(=O)cc(OCC(=O)Nc2ccccc2N2CCN(C)CC2)c2ccccc21 the results were Her2 expr inh inactive, JNK3 blocker inactive, M1 ag inactive, HEK293 NFkB inh inactive, BAP1 block inactive and M1 antag inactive.
`COc1ccc(C(=O)Nc2ccccc2N2CCOCC2)cc1Br` gave Her2 expr inh inactive, JNK3 blocker inactive, M1 ag inactive, BAP1 block inactive and M1 antag inactive.
CCOC(=O)C1CCCN(Cc2cc(OC)c(O)c(OC)c2)C1 (configuration not stated) was read as Her2 expr inh inactive, JNK3 blocker inactive, M1 ag 3.21, HEK293 NFkB inh inactive, BAP1 block inactive, M1 antag inactive, M1 ag confirm 59.9 and M4 ag counter inactive.
Screening CC(C)OCCCn1c(=NC(=O)c2ccncc2)c(C#N)cc2c(=O)n3ccccc3nc21 returned Her2 expr inh inactive, JNK3 blocker inactive, M1 ag 25, HEK293 NFkB inh inactive, BAP1 block inactive, M1 antag inactive, M1 ag confirm 219 and M4 ag counter inconclusive.
Screening COC(=O)c1ccc(NC(=O)COc2cccc(C)c2)cc1 returned BAP1 block inactive.
COc1cc(C2C3C(=O)N(Cc4ccccc4)C(=O)C3ON2c2ccccc2)cc(OC)c1OC (configuration not stated) was read as Her2 expr inh inactive, JNK3 blocker inactive, M1 ag inactive, HEK293 NFkB inh inactive, BAP1 block inactive and M1 antag inactive.
Cc1nnc(NC(=O)C2CCCN(S(=O)(=O)c3ccccc3C(F)(F)F)C2)s1 (configuration not stated) was read as Her2 expr inh inactive, JNK3 blocker inactive, M1 ag 15.8, HEK293 NFkB inh inactive, BAP1 block inactive, M1 antag inactive, M1 ag confirm inactive and M4 ag counter inactive.
For O=C1CCCN1CCCNc1ncnc2c1cnn2-c1ccc(Cl)cc1 the results were Her2 expr inh inactive, JNK3 blocker inactive, M1 ag 3.08, HEK293 NFkB inh inactive, BAP1 block inactive, M1 antag inactive, M1 ag confirm inactive and M4 ag counter inactive.
For c1ccc(N2CCN(c3nnc(Cc4cccnc4)c4ccccc34)CC2)nc1 the results were Her2 expr inh inactive, JNK3 blocker inactive, M1 ag 3.6, HEK293 NFkB inh inactive, BAP1 block inactive, M1 antag inactive, M1 ag confirm inactive and M4 ag counter inconclusive.
Cc1ccc(C2N(c3ccc(Cl)c(Cl)c3)C(=O)C3CCCN32)o1 (configuration not stated) was read as Her2 expr inh inactive, JNK3 blocker inactive, M1 ag 6.7, HEK293 NFkB inh inactive, BAP1 block inactive, M1 antag inactive, M1 ag confirm inconclusive and M4 ag counter inactive.
`Cc1ccc(-c2nn3c(-c4ccco4)nnc3c3ccccc23)cc1S(=O)(=O)NCC1CCCO1` (configuration not stated) gave Her2 expr inh inactive, JNK3 blocker inactive, M1 ag 5.3, HEK293 NFkB inh inactive, BAP1 block inactive, M1 antag inactive, M1 ag confirm inactive and M4 ag counter inactive.
COC(=O)c1sc(NC(=O)c2ccco2)nc1C was read as Her2 expr inh inactive, JNK3 blocker inactive, M1 ag inactive, HEK293 NFkB inh inactive, BAP1 block inactive and M1 antag inactive.
